The record followed here is ChEMBL document CHEMBL3994592, “Antimicrobial Oligophenalenone Dimers from the Soil Fungus Talaromyces stipitatus” (J Nat Prod, 2016).

SMILES strings stand for the structures. ≈ marks a conversion by molar mass, not a printed value. Some results are limits rather than exact numbers.

For one experiment, the system named is HeLa. Description: Cytotoxicity against human HeLa cells assessed as reduction in cell viability by MTT assay. It is filed as functional, cell-based. In outline:
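HeLa cells were seeded at 2500 cells/well, incubated overnight, then exposed in exponential growth to a range of concentrations for four doubling times. Viability was measured by MTT, 4 h at 37 °C, with formazan read at 560 nm. Concentration inhibiting growth by 50% versus untreated controls was taken from dose-survival curves. At least three independent experiments, each in duplicate; cisplatin served as control.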
On the technique in general: Tetrazolium dyes change colour on reduction, which living cells bring about.

The next experiment concerns Enterococcus faecalis. Description: Antibacterial activity against Enterococcus faecalis CIP 103014 after 24 hrs. It is filed as functional. The conditions noted are these: CIP 103014, 24 h. The procedure, abridged:
(§1)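 Broth microdilution in LB. Precultures were grown 24 h at 37 °C in 10 mL LB and diluted 1/1000 (OD600 0.01) into 96-well plates. Two-fold serial dilutions were made from 10 mg/mL stocks, 2 µL per 200 µL medium. Plates were incubated 24 h at 37 °C and OD read at 595 nm. MIC is the concentration giving a 90% decrease versus DMSO-only control, obtained by curve fitting.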

The test system of another experiment is Escherichia coli. Description: Antibacterial activity against Escherichia coli ATCC 8739 after 24 hrs. In kind it is functional. Conditions: ATCC 8739, ATCC 8739, 24 h. The procedure, abridged: as §1
The subject of the next experiment is Staphylococcus aureus. Description: Antibacterial activity against Staphylococcus aureus ATCC 6538 after 24 hrs. Conditions: ATCC 6538, 24 h. It is filed as functional. In outline:
as §1

Experiment [1] relates to Staphylococcus haemolyticus. The experiment in a line: Antibacterial activity against Staphylococcus haemolyticus MNHN26 after 24 hrs. It is filed as functional. Conditions: MNHN26, 24 h. In outline:
as §1

The term IC50 denotes the midpoint of a concentration-inhibition curve. As a reminder, the MIC90 is the lowest concentration that inhibits either 90% of growth or 90% of the strains tested, depending on the study. Read a low MIC90 as higher susceptibility. The term MIC denotes the smallest concentration in the dilution series that meets the test's criterion for growth inhibition. A lower MIC goes with greater potency. `CC(=O)O[C@H]1[C@@H]2C(=O)c3c(C)cc(O)c4c3[C@@]1(COC4=O)c1c(O)c(C=O)c3cc(O)cc(C)c3c12`: the IC50 in the experiment with HeLa was above 50 µM. Moreover, the MIC90 (in the experiment on Enterococcus faecalis; in the experiment with Staphylococcus aureus; in experiment [1]) was above 50 µg/mL each time. This molecule yielded an MIC in the experiment with Escherichia coli above 100 µg/mL.
With `CC(=O)O[C@H]1[C@@H]2C(=O)c3c(C)cc(O)c4c3[C@@]1(COC4=O)c1c(O)c3c4c(c(O)cc(C)c4c12)C(=O)OC3`, the MIC90 in the experiment with Enterococcus faecalis was 2.4 µg/mL (≈ 4.65 µM); against Staphylococcus aureus, 5.2 µg/mL (≈ 10.1 µM); in experiment [1], 9.5 µg/mL (≈ 18.4 µM). The molecule also gave an MIC against Escherichia coli above 100 µg/mL.
`CO[C@H]1OC(=O)c2c(O)cc(C)c3c4c(c(O)c1c23)[C@]12COC(=O)c3c(O)cc(C)c(c31)C(=O)[C@H]4[C@@H]2OC(C)=O`: the IC50 with HeLa was above 50 µM. The MIC90 was above 30 µg/mL in the experiment on Enterococcus faecalis, 15.6 µg/mL (≈ 28.5 µM) with Staphylococcus aureus and above 30 µg/mL in experiment [1]. The MIC against Escherichia coli is above 100 µg/mL.
In the case of `CO[C@@]12c3c(C)cc(O)c4c3C(=C(O)[C@@H]1[C@]13COC(=O)c5c(O)cc(C)c(c51)C(=O)[C@H]2[C@@H]3OC(C)=O)C=NC4=O`, the IC50 in the experiment on HeLa was determined as 49.5 µM. Further, the values for the MIC90 (against Enterococcus faecalis; with Staphylococcus aureus; in experiment [1]) were above 30 µg/mL, 5 µg/mL (≈ 9.17 µM) and 20.4 µg/mL (≈ 37.4 µM), respectively. In the experiment on Escherichia coli, this molecule yielded an MIC above 100 µg/mL.
With `CC(=O)O[C@H]1[C@@H]2C(=O)c3c(C)cc(O)c4c3[C@@]1(COC4=O)C1=C2c2c(C)cc(O)c3c2[C@@](O)(COC3=O)C1=O`, the IC50 in the experiment on HeLa was above 100 µM. In addition, the MIC90 is above 30 µg/mL with Enterococcus faecalis, 29.3 µg/mL (≈ 55 µM) against Staphylococcus aureus and above 30 µg/mL in experiment [1]. In the experiment on Escherichia coli, this molecule yielded an MIC above 100 µg/mL.
Regarding `CN(C)[C@@H]1C(O)=C(C(N)=O)C(=O)[C@@]2(O)C(O)=C3C(=O)c4c(O)cccc4[C@@](C)(O)[C@H]3C[C@@H]12` [TETRACYCLINE], the MIC90 against Enterococcus faecalis was 0.4 µg/mL (≈ 0.9 µM); against Staphylococcus aureus it was 0.05 µg/mL (≈ 0.113 µM); in experiment [1], 29.5 µg/mL (≈ 66.4 µM).
